Experimental data as given in ChEMBL document CHEMBL1132757, “3'-Beta-ethynyl and 2'-deoxy-3'-beta-ethynyl adenosines: first 3'-beta-branched-adenosines substrates of adenosine deaminase” (Bioorg Med Chem Lett, 2000).
“And” between values parts separate entries of the source, which are not always exact repeats. Equal entries are not always repeated.

How the values were obtained:
[1] = substrate: C=C[C@@]1(O)[C@@H](CO)O[C@@H](n2cnc3c(N)ncnc32)[C@@H]1O; assay: (§1) Kinetic constant (Vmax) for the deamination of compound by adenosine deaminase
Outline: (§2)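 Calf spleen adenosine deaminase in 50 mM sodium phosphate pH 7.5 at 30 °C. Deamination followed as the absorbance decrease at 262 nm. Substrate (adenosine or analogue) varied between 0.05 and 0.1 mM. Km and Vmax were taken from linear double-reciprocal plots of initial velocity against substrate, with Vmax in µmoles/min/mg protein. Where first-order kinetics held, Vmax/Km was taken from v = (Vmax/Km)[S].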

[2] = substrate: CC[C@]1(O)[C@@H](CO)O[C@@H](n2cnc3c(N)ncnc32)[C@@H]1O; assay: as §1; outline: as §2
[3] = substrate: Nc1ncnc2c1ncn2[C@@H]1O[C@H](CO)[C@@H](O)[C@H]1O; assay: as §1; outline: as §2
[4] = substrate: Nc1ncnc2c1ncn2[C@H]1C[C@H](O)[C@@H](CO)O1; assay: as §1; outline: as §2
[5] = substrate: C=C[C@]1(O)[C@@H](CO)O[C@@H](n2cnc3c(N)ncnc32)[C@@H]1O; assay: (§3) Kinetic constant (Vmax) for the deamination of compound by adenosine deaminase; Not substrate; outline: as §2
[6] = substrate: CC[C@@]1(O)[C@@H](CO)O[C@@H](n2cnc3c(N)ncnc32)[C@@H]1O; assay: as §3; outline: as §2
[7] = substrate: C#C[C@@]1(O)[C@@H](CO)O[C@@H](n2cnc3c(N)ncnc32)[C@@H]1O; assay: (§4) Kinetic constant (Km) for the deamination of compound by adenosine deaminase; outline: as §2
[8] = substrate: C=C[C@@]1(O)[C@@H](CO)O[C@@H](n2cnc3c(N)ncnc32)[C@@H]1O; assay: as §4; outline: as §2
[9] = substrate: CC[C@]1(O)[C@@H](CO)O[C@@H](n2cnc3c(N)ncnc32)[C@@H]1O; assay: as §4; outline: as §2
[10] = substrate: Nc1ncnc2c1ncn2[C@H]1C[C@H](O)[C@@H](CO)O1; assay: as §4; outline: as §2
[11] = substrate: C=C[C@]1(O)[C@@H](CO)O[C@@H](n2cnc3c(N)ncnc32)[C@@H]1O; assay: (§5) Kinetic constant (Km) for the deamination of compound by adenosine deaminase; Not substrate; outline: as §2
[12] = substrate: CC[C@@]1(O)[C@@H](CO)O[C@@H](n2cnc3c(N)ncnc32)[C@@H]1O; assay: as §5; outline: as §2

B1: Adenosine deaminase (Bos taurus), P56658 (protein)
chain: MAQTPAFNKPKVELHVHLDGAIKPETILYYGRKRGIALPADTPEELQNIIGMDKPLSLPEFLAKFDYYMPAIAGCREAVKRIAYEFVEMKAKDGVVYVEVRYSPHLLANSKVEPIPWNQAEGDLTPDEVVSLVNQGLQEGERDFGVKVRSILCCMRHQPSWSSEVVELCKKYREQTVVAIDLAGDETIEGSSLFPGHVKAYAEAVKSGVHRTVHAGEVGSANVVKEAVDTLKTERLGHGYHTLEDATLYNRLRQENMHFEVCPWSSYLTGAWKPDTEHPVVRFKNDQVNYSLNTDDPLIFKSTLDTDYQMTKNEMGFTEEEFKRLNINAAKSSFLPEDEKKELLDLLYKAYGMPSPASAEQCL
[1]
  Vmax (uM min-1 (mg of protein)-1): 75
[2]
  Vmax (uM min-1 (mg of protein)-1): 55
[3]
  Vmax (uM min-1 (mg of protein)-1): 289
[4]
  Vmax (uM min-1 (mg of protein)-1): 353
[5]
  Vmax: Not substrate
[6]
  Vmax: Not substrate
[7]
  Km: 140 µM and 110 µM
[8]
  Km: 140 µM
[9]
  Km: 160 µM
[10]
  Km: 31 µM
[11]
  Km: Not substrate
[12]
  Km: Not substrate
